Results on 98 compounds are retold here after ChEMBL document CHEMBL4513216, “Probing the Open Global Health Chemical Diversity Library for Multistage-Active Starting Points for Next-Generation Antimalarials” (ACS Infect Dis, 2020).

A short description of this series: Toxicity liver stage against HepG2, at 10uM. The class given is cell-based. More on the design: test concentration 10 uM, cell line HepG2-A16-CD81EGFP. The following applies: human, HepG2-A16-CD81EGFP cells; read-out: INHIBITION
Put shortly:
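Uninfected HepG2-A16-CD81EGFP cells, 3 × 10^3 per well, 1536-well, plated on prespotted compound at 10 μM final, parasite-free screening media added to match infected plates; puromycin 10 μM positive, DMSO 0.5% negative; run in parallel with 48 h PbLuc assay at 37 °C, 5% CO2; viability by CellTiter-Glo luminescence, normalized to controls.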
In the case of `CCOc1ccc(NC(=O)N(CCN(C)C)C(C)c2ccncc2)cc1` (stereo not drawn), the cytotoxicity at 10 µM was found to be 5.42%.
The figure for `COc1ccc(-c2noc([C@@H](C)NC(=O)CC(C)C)c2C(=O)O)cc1` is 2.05%.
The figure for `COCCNC(=O)c1cnc(N(C)C)nc1C` is -5.33%; for `CCc1cc(=O)[nH]c2nnc(SCC(=O)N3CCC(C)CC3)n12` it is -5.43%; for `CCCS(=O)(=O)N1CCN(CC(F)(F)F)CC1` it is -3.29%.
The figure for `Cn1c(C(=O)N2CCOCC2)nc2c1CCN(c1ncccn1)C2` is 1.7%.
Regarding `CN(C)C(=O)[C@@H]1C[C@@H]2CCN(C3CCOCC3)C[C@@H]2O1`, the cytotoxicity at 10 µM is -7.56%.
The figure for `Cc1ccc(-n2nnc(C(=O)O)c2C)c(C)c1` is -0.185%; for `CC(C)CNC(=O)c1c(-n2cnnn2)sc2c1CCC2` it is -4.56%.
The figure for `CCS(=O)(=O)Nc1ccn(Cc2ccc(F)cc2Cl)n1` is 3.18%; for `Cc1c(CN2Cc3nccn3CC2c2ccccc2)cnn1C` (stereo not drawn) it is -1.13%; for `Cn1ccc(C(=O)N2CCCC2c2cc(CO)[nH]n2)n1` (stereo not drawn) it is 4.95%.
The figure for `Cc1c[nH]nc1C1CN(c2ncccn2)CCO1` (stereo not drawn) is 4.37%; for `COCC(=O)NCCc1nc(N(C)C)ncc1-c1ccncc1` it is -3.46%.
Take `Cn1ccc(C(=O)N2CCCC(c3cc4cccnc4c(O)n3)C2)n1` (stereo not drawn): the cytotoxicity at 10 µM was determined as 4.53%.
The figure for `COc1ccc2[nH]cc(C(=O)N3C[C@@H](O)[C@H](NS(C)(=O)=O)C3)c2c1` is -9.26%; for `CN(Cc1ccc(F)cc1)CC1(O)CCN(C(=O)c2ccccn2)C1` (stereo not drawn) it is -3%.
The figure for `O=C1NCc2ccccc2CC12CCCN(Cc1ccsc1)C2` (stereo not drawn) is 11%.
As to `Cc1cnn(CC2CCN(CC(O)COc3ccccc3)CC2)c1` (stereo not drawn), the cytotoxicity at 10 µM is -1.62%.
The figure for `CN(C)C(=O)c1ccc(-c2cscn2)cc1` is 1.53%; for `Cc1nc(CN2CCN(c3cncc(Cl)n3)CC2)no1` it is 6.45%; for `Cc1ccc(NCc2ccc(C#N)cc2)cc1-n1cnnn1` it is -0.657%.
The figure for `Cc1noc(C)c1Cc1nc(C2CC2)no1` is 5.42%; for `CN(Cc1ccc(F)c2cccnc12)C1CCS(=O)(=O)C1` (stereo not drawn) it is 5.93%; for `CCOc1ccc(Cl)c(C(=O)NC(C)C(N)=O)n1` (stereo not drawn) it is 7.53%.
The figure for `CC(C)N(C)S(=O)(=O)N(Cc1cccs1)Cc1cccs1` is -45.2%; for `Cc1ccc(C(=O)NS(=O)(=O)c2ccc3c(c2)OCCCO3)o1` it is 2.91%; for `CN(Cc1c(F)cccc1Cl)C(=O)c1cnn(CCN2CCOCC2)c1` it is -4.2%.
As for `COCCN(C)CC1CCCN1S(=O)(=O)Cc1ccccc1F` (stereo not drawn), the cytotoxicity at 10 µM is 6.84%.
The figure for `Cc1cc(C)c2cc(C(=O)N3CCNC(=O)C3)[nH]c2c1` is -13.1%.
The figure for `COc1ccc(CN(C)Cc2c(C)noc2C)c(Cl)c1OC` is -1.22%.
In the case of `CCc1nc2n(n1)CC(NCc1cn(C)nc1-c1cccnc1)CC2` (stereo not drawn), the cytotoxicity at 10 µM was -5.95%.
The figure for `O=C(NCc1nncn1C1CC1)C1(c2ccc(F)cc2)CCCC1` is -1.89%; for `COCCCS(=O)(=O)N1CCN(c2cccc(O)c2)CC1` it is 4.42%.
The figure for `Cc1noc(C)c1CCC(=O)NC(C)c1nnc2n1CCCCC2` (stereo not drawn) is -1.18%; for `CC(C)OCCC(=O)NCCC(=O)N1CCN(c2ccccn2)CC1` it is 2.56%.
As to `O=C(CO)N1CCN(C(=O)c2coc3ccccc23)CC1`, the cytotoxicity at 10 µM came out at 3.16%.
The figure for `CC(C)Nc1ncccc1C(=O)NCc1ncc[nH]1` is -7.9%; for `COc1ccc(F)c(NCC(C)(C)S(C)(=O)=O)c1` it is -3.18%; for `Cc1ccc(C)c(NC(=O)Cn2nc(C)c(C#N)c2N)c1` it is -4.57%.
The figure for `c1cnn(-c2ccc(CCNC3CCN(C4CC4)C3)cc2)c1` (stereo not drawn) is 2.84%; for `CCc1noc(CC)c1CC(=O)N1CCCC(N2CCCCC2)C1` (stereo not drawn) it is -15.3%; for `O=C1C(NCc2ccccc2O)CCN1Cc1ccccc1` (stereo not drawn) it is -9.11%.
The figure for `Cc1nc(CNC(C(=O)N2CCOCC2)C(C)C)no1` (stereo not drawn) is 5.76%; for `CNS(=O)(=O)CC(=O)NC(C)Cc1ccc(-c2ccccc2)cc1` (stereo not drawn) it is 7.69%.
For the compound `Cc1cnn(C2CN(Cc3noc(C4CC4)n3)C2)c1`, the cytotoxicity at 10 µM was 4.34%.
The figure for `CC(C#N)CSc1ccccc1NCC(=O)NCc1ccccc1` (stereo not drawn) is -7.89%; for `Cc1cc(CN2CC[C@H]3OCC[C@@]3(C(=O)N3CCOCC3)C2)no1` it is 7.93%; for `Cc1cccc(N2CC3(CCN(C(=O)NC(C)C)C3)CC2=O)c1` (stereo not drawn) it is -3.7%.
The figure for `Cc1ccc2c(c1)[C@@H](CC(=O)N(C)C)CCO2` is -3.78%; for `CC[C@H](C)[C@H](N)C(=O)N1CC(=O)c2sc(Nc3ccc(F)cc3)nc2C1` it is -1.44%; for `CCOC(=O)c1n[nH]cc1CN1CCCC(N(C)Cc2ccccc2)C1` (stereo not drawn) it is -1.44%.
The figure for `FC(F)(F)c1ccnc(N2CCC(c3nccn3CC3CC3)CC2)n1` is 3.03%; for `CN(C)CCNCC1(O)CCCN(Cc2cccc(F)c2F)C1=O` (stereo not drawn) it is -8.71%.
For `CN(Cc1ccon1)C(=O)CN1C(=O)OC(C)(C)C1=O`, the cytotoxicity at 10 µM was -108%.
The figure for `Cc1ccc2nc(C(=O)N3CC(c4cccnc4)C3)cn2c1` is -7.5%; for `COCc1ccc(C(=O)N2CCCN(Cc3ccc(F)cc3)CC2)s1` it is -1.78%; for `CC(=O)N1CCCn2nc(CNC(=O)N3CCCCC3)cc2C1` it is -3.91%.
Turning to `Cc1cc(C)n(CC2(CNC(=O)C(c3ccccc3F)N(C)C)CC2)n1` (stereo not drawn), the cytotoxicity at 10 µM amounted to 1.64%.
The figure for `Cc1cccc2[nH]c(C3CCCN(Cc4ccc(CO)o4)C3)nc12` (stereo not drawn) is 9.83%; for `CCC(CO)N(Cc1cccs1)C(=O)CNS(=O)(=O)c1cccs1` (stereo not drawn) it is 4.98%.
The figure for `CC(Cc1cnccn1)NC(=O)COc1ccc(F)cc1F` (stereo not drawn) is -44.4%; for `COCCN(Cc1sccc1C)c1nc(C)nc2sccc12` it is -131%; for `COc1ccc(-c2cccc(-c3ccn(CCN(C)C)n3)c2)nn1` it is -1.39%.
The figure for `Fc1ccccc1C1(CNC2CCOC3(CCOCC3)C2)CCCC1` (stereo not drawn) is -1.53%; for `CN1CCN(Cc2ccccc2Oc2ccc(C(N)=O)cn2)CC1` it is -23.6%; for `CC(C)[C@@H]1CN(Cc2cnc(C3CCCCC3)nc2)C[C@H]1N(C)C` it is -3.18%.
In the case of `CCO[C@H]1C[C@@H](O)C12CCN(C(=O)CCN1CCCC1=O)CC2`, the cytotoxicity at 10 µM is 2.12%.
The figure for `CC(C)[C@@H]1CN(Cc2ccccc2C#N)C[C@H]1C(=O)O` is 6.3%; for `Cc1cc(=O)[nH]c(NCCNC(=O)CN2CCCCCC2)n1` it is 3.28%; for `O=C1CNCC(C(=O)N2CC(Oc3ccccc3Cl)C2)N1` (stereo not drawn) it is 10.9%.
The figure for `O=C1N(Cc2cccc(F)c2F)CCCC1(O)CNCc1ccccn1` (stereo not drawn) is -9.28%; for `Cc1cc(C(=O)N2C[C@@H](C(=O)O)[C@H](c3ccccc3C)C2)c(C)o1` it is 16.8%; for `O=C(O)c1coc(COc2cccc(F)c2)n1` it is 0.523%.
The figure for `O=C1CCC(=O)N1c1nn(Cc2cccc(F)c2)cc1Cl` is -6.61%.
With `COc1ccccc1CNc1cnn(CC(F)F)c1`, the cytotoxicity at 10 µM is -5.41%.
`COc1ccc(CN(Cc2nc(C)no2)C2CCCCC2)cc1OC`: the cytotoxicity at 10 µM is -0.0185%.
The figure for `Cc1c(F)cc(C(=O)O)cc1S(=O)(=O)Nc1ccc(C#N)cc1` is -6.04%.
The figure for `NC(=O)c1cc(C2CCCN(CCCOc3ccc(F)cc3)C2)n[nH]1` (stereo not drawn) is -16.4%; for `CC(C)(C)c1cnc(CN2CCCCC2Cn2cccn2)o1` (stereo not drawn) it is -7.85%; for `COc1ccc(OC)c(C(=O)N2CCCCC2Cn2cccn2)c1` (stereo not drawn) it is -0.677%.
In the case of `Cc1noc(C)c1CN(C)CC(=O)N1CCc2sccc2C1`, the cytotoxicity at 10 µM was -19.4%.
The figure for `CCCS(=O)(=O)NC(C)C(=O)NCc1ccnc(N2CCCC2)c1` (stereo not drawn) is -13.6%.
The figure for `COc1ncccc1NC(=O)NC(C)c1nncn1C` (stereo not drawn) is -18.8%; for `NC(=O)CN1CCCN(C(=O)Cc2ccc(F)c(Br)c2)CC1` it is 0.361%.
The figure for `CCc1nccn1C1CCCN(C(=O)Cc2ccc(OC)c(F)c2)C1` (stereo not drawn) is -3.59%; for `Cc1ccc(-c2nnc(CNCCn3cc(C)cn3)o2)cc1` it is -12.1%; for `CC(=O)Nc1nc(CN2CCOC(Cn3cc(C)cn3)C2)cs1` (stereo not drawn) it is 11.3%.
In the case of `Cn1cnnc1C1CCCN(C(=O)Cc2ccc3c(c2)OCCO3)C1` (stereo not drawn), the cytotoxicity at 10 µM was determined as 0.626%.
The figure for `O=C(c1cccc2c1OCO2)N1CCCC1Cn1cccn1` (stereo not drawn) is 3.46%; for `NCCC(=O)Nc1ccc(-c2ccccc2)cc1` it is -1.81%.
The figure for `Cc1nc(CN2CCOCC3(CCN(c4cccnc4)CC3)C2)cs1` is -12.2%.
The figure for `COCC1c2c(cnn2CC2CCOCC2)CCN1Cc1ccoc1` (stereo not drawn) is -20%.
As to `Cc1ccc(C(=O)N2Cc3c(CN(C)C)nn(C)c3C2)cc1C`, the cytotoxicity at 10 µM came out at 1.77%.
The figure for `COCC1CC2(CCN(Cc3ccco3)CC2)CN1C(C)C` (stereo not drawn) is 0.0448%; for `CN(C)S(=O)(=O)N1C[C@H](Oc2cccnc2)[C@H]2OCCC[C@H]21` it is 14.8%.
The figure for `Cc1nc(CN2CCO[C@H]3[C@@H](OCc4cccnc4)CC[C@@H]32)cs1` is -0.587%; for `O=C(c1ccncc1F)N1CC[C@@H]2OC(COCC3CC3)CC[C@@H]21` (stereo partly drawn) it is -4.03%.
